Assay results as given in ChEMBL document CHEMBL4028905, “A Unique Approach to Design Potent and Selective Cyclic Adenosine Monophosphate Response Element Binding Protein, Binding Protein (CBP) Inhibitors” (J Med Chem, 2017).
Activity calls are given as the source filed them. The calls are words filed in the database; no cut-off is given here.

Tests used:
[1] = Total clearance in CD-1 mouse at 1 mg/kg, iv or 5 mg/kg, po by LC-MS/MS analysis; assay type: ADME, organism-based; details: in vivo
Summary of the method: (§1)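 Female CD-1 mice, 6–9 weeks, 20–35 g, n = 3 per route. Dosing was 1 mg/kg i.v. in PEG400/DMSO/water (35/10/55 v/v) or 5 mg/kg p.o. suspended in 0.5% methylcellulose/0.2% Tween 80. Serial tail-nick blood sampled to 24 h and diluted in K2EDTA water. Analysis by acetonitrile precipitation and LC–MS/MS (MRM, positive ESI); LLOQ 0.001 μM.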

[2] = target: T1, Bromodomain-containing protein 9 (Homo sapiens, UniProt Q9H8M2); test: Binding affinity to human BRD9 (R130 to V259) expressed in bacterial cells by BromoScan assay; assay type: cell-based
T1 sequence (Q9H8M2 whole entry): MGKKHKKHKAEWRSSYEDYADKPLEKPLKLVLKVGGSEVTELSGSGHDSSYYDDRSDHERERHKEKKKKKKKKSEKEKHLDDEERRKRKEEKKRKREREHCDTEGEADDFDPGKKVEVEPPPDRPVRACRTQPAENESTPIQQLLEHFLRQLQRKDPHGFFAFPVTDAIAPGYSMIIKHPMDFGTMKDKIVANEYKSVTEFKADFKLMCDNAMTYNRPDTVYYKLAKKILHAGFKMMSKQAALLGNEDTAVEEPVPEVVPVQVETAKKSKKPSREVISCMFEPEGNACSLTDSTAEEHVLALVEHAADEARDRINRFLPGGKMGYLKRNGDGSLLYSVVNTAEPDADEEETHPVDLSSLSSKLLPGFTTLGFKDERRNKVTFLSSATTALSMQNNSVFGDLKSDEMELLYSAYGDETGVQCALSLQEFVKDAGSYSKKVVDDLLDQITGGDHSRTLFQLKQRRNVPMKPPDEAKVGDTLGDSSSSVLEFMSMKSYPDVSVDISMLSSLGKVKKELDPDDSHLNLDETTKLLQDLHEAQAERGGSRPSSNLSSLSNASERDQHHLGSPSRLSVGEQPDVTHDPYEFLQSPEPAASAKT

[3] = species on record: Homo sapiens; test: Selectivity ratio of IC50 for His tagged recombinant BRD4 bromodomain 1 (unknown origin) to IC50 for His tagged recombinant CBP (unknown origin)
[4] = target: Bromodomain-containing protein 4 (Homo sapiens, UniProt O60885); test: Inhibition of His tagged recombinant BRD4 bromodomain 1 (unknown origin) by TR-FRET assay
Summary of the method: (§2)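 Recombinant His-tagged bromodomains purified by Ni affinity, tag removed with thrombin, checked by mass spectrometry. Assay is TR-FRET competition against a biotinylated small-molecule ligand. Normalized inhibition vs concentration fit to 4-parameter Hill equation; […] for optimization.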

[5] = Intrinsic clearance in rat liver microsomes at 1 uM in presence of NADPH by LC-MS/MS analysis; assay type: ADME, microsome; details: read-out: CLH
[6] = target: Bromodomain-containing protein 3 (Homo sapiens, UniProt Q15059); test: Binding affinity to human BRD3 bromodomain 2 (G306 to P416) expressed in bacterial cells by BromoScan assay; assay type: cell-based
Bromodomain-containing protein 3, sequence (Q15059 whole entry): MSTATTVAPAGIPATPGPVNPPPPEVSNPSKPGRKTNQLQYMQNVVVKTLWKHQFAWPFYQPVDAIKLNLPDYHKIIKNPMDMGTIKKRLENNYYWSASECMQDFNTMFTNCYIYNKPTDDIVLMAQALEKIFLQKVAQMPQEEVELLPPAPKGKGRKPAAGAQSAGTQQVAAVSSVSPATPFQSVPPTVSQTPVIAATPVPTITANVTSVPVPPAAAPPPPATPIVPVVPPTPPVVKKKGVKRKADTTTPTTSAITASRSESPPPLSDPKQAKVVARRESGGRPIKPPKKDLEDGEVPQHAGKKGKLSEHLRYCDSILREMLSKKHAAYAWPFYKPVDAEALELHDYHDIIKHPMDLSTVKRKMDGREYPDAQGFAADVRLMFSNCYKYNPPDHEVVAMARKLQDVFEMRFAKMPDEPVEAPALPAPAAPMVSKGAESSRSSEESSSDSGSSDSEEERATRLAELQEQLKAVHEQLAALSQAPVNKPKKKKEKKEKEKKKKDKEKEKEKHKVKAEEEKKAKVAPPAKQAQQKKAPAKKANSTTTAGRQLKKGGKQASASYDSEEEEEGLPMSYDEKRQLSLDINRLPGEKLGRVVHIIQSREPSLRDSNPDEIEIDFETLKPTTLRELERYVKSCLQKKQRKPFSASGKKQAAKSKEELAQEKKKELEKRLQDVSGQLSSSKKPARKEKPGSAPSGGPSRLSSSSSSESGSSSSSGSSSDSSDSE

[7] = target: T2, Bromodomain-containing protein 7 (Homo sapiens, UniProt Q9NPI1); test: Binding affinity to human BRD7 (L125 to R254) expressed in mammalian cells by BromoScan assay; assay type: cell-based
T2 sequence (Q9NPI1 whole entry): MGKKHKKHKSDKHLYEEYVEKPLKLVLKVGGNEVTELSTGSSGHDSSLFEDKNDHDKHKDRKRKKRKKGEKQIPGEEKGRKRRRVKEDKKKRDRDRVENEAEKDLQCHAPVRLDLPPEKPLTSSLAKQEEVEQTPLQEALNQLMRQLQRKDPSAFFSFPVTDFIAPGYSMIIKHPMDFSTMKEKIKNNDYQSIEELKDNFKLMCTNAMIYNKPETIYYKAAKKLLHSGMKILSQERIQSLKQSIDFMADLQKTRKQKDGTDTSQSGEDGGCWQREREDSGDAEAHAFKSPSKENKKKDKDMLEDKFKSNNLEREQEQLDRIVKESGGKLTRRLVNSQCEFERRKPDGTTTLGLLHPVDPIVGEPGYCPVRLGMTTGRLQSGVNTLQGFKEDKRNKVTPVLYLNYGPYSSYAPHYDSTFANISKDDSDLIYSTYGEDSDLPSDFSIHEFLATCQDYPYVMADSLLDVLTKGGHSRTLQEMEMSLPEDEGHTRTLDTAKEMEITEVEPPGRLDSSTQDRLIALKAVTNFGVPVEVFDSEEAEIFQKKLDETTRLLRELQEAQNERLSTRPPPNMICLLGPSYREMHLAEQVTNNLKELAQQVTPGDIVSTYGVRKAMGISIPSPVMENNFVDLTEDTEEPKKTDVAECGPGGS

[8] = Intrinsic clearance in human liver microsomes at 1 uM in presence of NADPH by LC-MS/MS analysis; assay type: ADME, microsome; details: read-out: CLH
[9] = Volume of distribution at steady state in CD-1 mouse at 1 mg/kg, iv or 5 mg/kg, po by LC-MS/MS analysis; assay type: ADME, organism-based; details: in vivo, read-out: Vdss; summary of the method: as §1
[10] = target: T3, CREB-binding protein (Homo sapiens, UniProt Q92793); test: Inhibition of His tagged recombinant CBP (unknown origin) by TR-FRET assay; summary of the method: as §2
[11] = target: Histone acetyltransferase p300 (Homo sapiens) (UniProt Q09472); test: Binding affinity to human P300 (A1040 to G1161) expressed in bacterial cells by BromoScan assay; assay type: cell-based
Histone acetyltransferase p300 (Homo sapiens), sequence (Q09472 whole entry): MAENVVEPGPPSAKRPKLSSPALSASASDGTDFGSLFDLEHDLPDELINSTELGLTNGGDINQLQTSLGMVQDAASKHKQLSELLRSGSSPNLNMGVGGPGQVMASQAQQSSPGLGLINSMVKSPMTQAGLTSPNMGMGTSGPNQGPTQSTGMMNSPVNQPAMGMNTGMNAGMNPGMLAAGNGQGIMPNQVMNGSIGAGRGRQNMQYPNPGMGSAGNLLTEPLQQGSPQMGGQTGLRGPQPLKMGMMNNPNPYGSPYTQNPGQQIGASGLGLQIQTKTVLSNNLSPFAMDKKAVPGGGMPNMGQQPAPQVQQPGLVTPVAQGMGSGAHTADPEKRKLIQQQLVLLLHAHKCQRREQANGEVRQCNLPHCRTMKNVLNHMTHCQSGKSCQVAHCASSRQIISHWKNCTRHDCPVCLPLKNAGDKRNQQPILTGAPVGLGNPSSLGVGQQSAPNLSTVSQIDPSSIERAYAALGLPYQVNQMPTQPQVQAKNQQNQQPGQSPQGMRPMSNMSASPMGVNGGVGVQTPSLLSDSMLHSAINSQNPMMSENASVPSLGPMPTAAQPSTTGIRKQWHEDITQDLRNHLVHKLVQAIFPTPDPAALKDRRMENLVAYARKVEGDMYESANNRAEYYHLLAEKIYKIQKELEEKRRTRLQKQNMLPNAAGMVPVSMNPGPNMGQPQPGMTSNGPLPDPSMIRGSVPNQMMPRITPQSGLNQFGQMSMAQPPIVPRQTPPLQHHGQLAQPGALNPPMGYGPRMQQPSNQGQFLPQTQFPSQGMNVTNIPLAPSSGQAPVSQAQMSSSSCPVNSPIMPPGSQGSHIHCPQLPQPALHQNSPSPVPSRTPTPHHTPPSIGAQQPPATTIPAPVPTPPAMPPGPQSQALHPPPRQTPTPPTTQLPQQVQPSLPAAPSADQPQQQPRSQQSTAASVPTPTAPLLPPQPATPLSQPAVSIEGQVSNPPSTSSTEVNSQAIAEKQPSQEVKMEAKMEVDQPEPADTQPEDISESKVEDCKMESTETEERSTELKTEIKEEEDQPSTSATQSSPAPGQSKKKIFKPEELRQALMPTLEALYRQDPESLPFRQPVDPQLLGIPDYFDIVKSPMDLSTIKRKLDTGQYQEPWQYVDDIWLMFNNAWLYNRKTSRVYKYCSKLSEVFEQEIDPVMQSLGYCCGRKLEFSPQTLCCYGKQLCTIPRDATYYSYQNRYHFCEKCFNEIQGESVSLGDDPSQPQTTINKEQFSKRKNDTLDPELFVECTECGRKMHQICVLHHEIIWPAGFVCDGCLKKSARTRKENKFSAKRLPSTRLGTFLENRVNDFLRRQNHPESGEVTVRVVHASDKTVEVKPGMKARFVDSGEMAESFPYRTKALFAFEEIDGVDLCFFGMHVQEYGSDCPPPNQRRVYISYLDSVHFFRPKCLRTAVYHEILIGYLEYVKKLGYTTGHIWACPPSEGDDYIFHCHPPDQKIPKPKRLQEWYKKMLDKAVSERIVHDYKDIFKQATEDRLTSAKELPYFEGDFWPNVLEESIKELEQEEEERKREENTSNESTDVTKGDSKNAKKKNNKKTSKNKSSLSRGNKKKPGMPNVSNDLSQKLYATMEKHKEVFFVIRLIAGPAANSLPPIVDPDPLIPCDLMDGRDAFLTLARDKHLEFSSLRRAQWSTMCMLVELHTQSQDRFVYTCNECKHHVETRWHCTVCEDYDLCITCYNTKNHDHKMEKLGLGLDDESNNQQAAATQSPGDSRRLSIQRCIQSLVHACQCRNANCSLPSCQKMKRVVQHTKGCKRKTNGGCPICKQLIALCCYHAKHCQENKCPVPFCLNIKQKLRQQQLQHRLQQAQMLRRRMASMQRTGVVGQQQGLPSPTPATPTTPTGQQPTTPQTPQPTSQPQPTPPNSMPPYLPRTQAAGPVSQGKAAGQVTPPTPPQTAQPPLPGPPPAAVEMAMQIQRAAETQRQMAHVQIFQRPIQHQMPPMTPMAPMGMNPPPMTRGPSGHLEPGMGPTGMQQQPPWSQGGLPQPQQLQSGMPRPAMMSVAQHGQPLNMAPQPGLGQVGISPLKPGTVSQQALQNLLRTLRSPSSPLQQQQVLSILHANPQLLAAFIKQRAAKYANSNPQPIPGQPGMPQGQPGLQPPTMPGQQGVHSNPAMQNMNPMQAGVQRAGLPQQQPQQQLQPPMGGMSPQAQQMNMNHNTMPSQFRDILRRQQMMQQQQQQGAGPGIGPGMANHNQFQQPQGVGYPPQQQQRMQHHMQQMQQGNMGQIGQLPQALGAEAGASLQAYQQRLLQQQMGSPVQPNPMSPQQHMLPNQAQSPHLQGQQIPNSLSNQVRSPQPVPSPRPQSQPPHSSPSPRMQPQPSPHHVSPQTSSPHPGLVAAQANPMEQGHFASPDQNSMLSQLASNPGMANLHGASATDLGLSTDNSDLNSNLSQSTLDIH

[12] = target: T4, Transcription intermediary factor 1-alpha (Homo sapiens, UniProt O15164); test: Binding affinity to human TRIM24 (G862 to E980) expressed in bacterial cells by BromoScan assay; assay type: cell-based
T4 sequence (O15164 whole entry): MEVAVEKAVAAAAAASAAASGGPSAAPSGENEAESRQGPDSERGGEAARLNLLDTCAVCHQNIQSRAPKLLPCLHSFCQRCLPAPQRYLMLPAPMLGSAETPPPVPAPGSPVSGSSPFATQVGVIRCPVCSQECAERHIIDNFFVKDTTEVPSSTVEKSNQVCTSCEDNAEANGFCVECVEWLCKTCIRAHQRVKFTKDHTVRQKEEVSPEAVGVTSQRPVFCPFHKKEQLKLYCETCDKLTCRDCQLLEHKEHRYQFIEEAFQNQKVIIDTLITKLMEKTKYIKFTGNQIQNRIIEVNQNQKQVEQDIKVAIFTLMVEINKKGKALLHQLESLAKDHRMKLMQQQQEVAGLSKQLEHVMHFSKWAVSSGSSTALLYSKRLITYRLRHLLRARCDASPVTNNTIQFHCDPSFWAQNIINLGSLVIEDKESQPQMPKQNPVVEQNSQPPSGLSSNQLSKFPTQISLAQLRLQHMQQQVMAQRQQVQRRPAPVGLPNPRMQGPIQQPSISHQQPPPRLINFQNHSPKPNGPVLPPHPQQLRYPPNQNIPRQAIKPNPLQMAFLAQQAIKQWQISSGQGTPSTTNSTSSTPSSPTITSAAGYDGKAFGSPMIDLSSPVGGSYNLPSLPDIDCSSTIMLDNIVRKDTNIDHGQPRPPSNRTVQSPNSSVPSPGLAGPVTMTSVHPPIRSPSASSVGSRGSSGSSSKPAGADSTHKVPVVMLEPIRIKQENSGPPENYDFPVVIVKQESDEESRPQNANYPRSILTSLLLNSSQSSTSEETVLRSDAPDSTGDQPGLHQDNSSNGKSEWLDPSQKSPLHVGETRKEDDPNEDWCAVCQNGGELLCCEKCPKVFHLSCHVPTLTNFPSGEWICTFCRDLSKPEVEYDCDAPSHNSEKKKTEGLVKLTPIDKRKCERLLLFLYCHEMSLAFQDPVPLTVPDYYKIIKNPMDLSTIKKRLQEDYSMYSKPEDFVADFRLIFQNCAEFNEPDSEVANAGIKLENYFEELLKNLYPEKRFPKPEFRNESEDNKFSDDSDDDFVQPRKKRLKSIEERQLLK

[13] = target: CREB-binding protein/Histone acetyltransferase p300 (Homo sapiens, UniProt Q09472+Q92793); test: Inhibition of P300/CBP in human MV4-11 cells assessed as reduction in MYC expression after 4 hrs by luminescence based assay; assay type: cell-based
Summary of the method: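 MV-4-11 cells plated at 10,000 per well in RPMI1640 with 10% FBS and 2 mM L-glutamine. Compounds added in DMSO at a final 0.1% and incubated 4 h at 37 °C before MYC expression read-out; EC50 derived.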

[14] = Intrinsic clearance in mouse liver microsomes at 1 uM in presence of NADPH by LC-MS/MS analysis; assay type: ADME, microsome; details: read-out: CLH
[15] = Half life in CD-1 mouse at 1 mg/kg, iv by LC-MS/MS analysis; assay type: ADME, organism-based; details: in vivo; summary of the method: as §1
[16] = target: T3, CREB-binding protein; test: Binding affinity to human CBP (R1081 to G1197) expressed in bacterial cells by BromoScan assay; assay type: cell-based
[17] = Oral bioavailability in CD-1 mouse at 5 mg/kg by LC-MS/MS analysis; assay type: ADME, organism-based; details: in vivo; summary of the method: as §1

clearance [1]: 18.2 mL/min/kg | Kd [2]: > 10000 nM | Ratio IC50 [3]: 1050 | IC50 [4]: 2300 nM | CLint scaled at 1 µM [5]: 25 mL/min/kg | Kd [6]: > 10000 nM | Kd [7]: > 10000 nM | CLint scaled at 1 µM [8]: 13 mL/min/kg | Vd [9]: 1.9 L/kg | IC50 [10]: 2.2 nM | Activity [11]: Active | Kd [12]: > 10000 nM | EC50 [13]: 53 nM | CLint scaled at 1 µM [14]: 50 mL/min/kg | half-life [15]: 1.3 h | Activity [16]: Active | bioavailability [17]: 52%
SMILES: CNC(=O)c1c[nH]c2c(C(C)C)nc(N3CCCc4cc(-c5cnn(C)c5)c(C(F)F)cc43)cc12
